{"source": "ChEMBL document CHEMBL4627381", "about": "“Licochalcone A Selectively Resensitizes ABCG2-Overexpressing Multidrug-Resistant Cancer Cells to Chemotherapeutic Drugs” (J Nat Prod, 2020)", "key": {"[1]": {"test": "Cytotoxicity against human NCI-H460/MX20 cells harboring ABCG2 after 72 hrs by MTT assay", "type": "functional, cell-based", "conditions": "NCI-H460/MX20, 72 h", "summary_of_the_method": "(§1)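 Cells seeded at 5000/well, allowed 24 h, then exposed to a concentration series for 72 h at 37 °C in DMSO vehicle (up to 0.5% v/v). HEK293 lines were read with CCK-8 and cancer lines with MTT. IC50 was taken from fitted dose-response curves over at least three independent experiments. Lines were kept drug-free for 7 days before assay.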"}, "[2]": {"target": "T1, Broad substrate specificity ATP-binding cassette transporter ABCG2 (Homo sapiens, UniProt Q9UNQ0)", "T1 sequence (Q9UNQ0 whole entry)": "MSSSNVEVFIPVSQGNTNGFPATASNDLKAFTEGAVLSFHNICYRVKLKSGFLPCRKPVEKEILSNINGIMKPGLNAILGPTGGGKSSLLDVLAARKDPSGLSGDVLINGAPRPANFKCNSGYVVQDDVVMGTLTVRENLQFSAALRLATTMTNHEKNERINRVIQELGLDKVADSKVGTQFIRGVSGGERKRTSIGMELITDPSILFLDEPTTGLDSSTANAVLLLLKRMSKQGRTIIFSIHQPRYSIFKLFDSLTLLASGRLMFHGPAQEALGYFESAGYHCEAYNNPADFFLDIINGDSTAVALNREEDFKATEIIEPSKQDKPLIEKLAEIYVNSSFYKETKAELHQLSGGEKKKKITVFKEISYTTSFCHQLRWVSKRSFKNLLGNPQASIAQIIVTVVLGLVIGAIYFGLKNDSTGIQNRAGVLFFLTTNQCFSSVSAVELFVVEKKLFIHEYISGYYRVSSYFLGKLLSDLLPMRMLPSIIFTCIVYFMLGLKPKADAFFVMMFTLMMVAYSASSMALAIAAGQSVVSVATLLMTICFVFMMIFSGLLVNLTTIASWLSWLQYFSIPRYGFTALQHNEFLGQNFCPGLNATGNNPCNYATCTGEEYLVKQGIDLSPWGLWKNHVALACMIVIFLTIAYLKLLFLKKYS", "test": "Inhibition of human ABCG2-mediated pheophorbide A efflux in HEK293/R482 cells incubated for 1 hr by FACScan flow cytometry", "type": "cell-based", "summary_of_the_method": "(§2)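 Cells held drug-free 7 days. 3 × 10^5 cells were suspended in IMDM with 5% FCS and loaded with pheophorbide A (ex 395/em 670 nm) for 1 h, with or without LCA (20 μM for single-concentration accumulation) or Ko143 3 μM as reference. Read immediately by flow cytometry. Efflux inhibition was run over a concentration range; mean ± SD of three experiments.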"}, "[3]": {"target": "T1, Broad substrate specificity ATP-binding cassette transporter ABCG2", "test": "Reversal of human ABCG2-mediated multidrug resistance in HEK293/R482 cells assessed as fold change in mitoxantrone IC50 at 0.5 uM after 72 hrs by CCK8 assay relative to mitoxantrone IC50", "type": "cell-based", "summary_of_the_method": "(§3)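 Cells were seeded at 5000/well for 24 h, then given colchicine, etoposide, mitoxantrone or topotecan ± non-toxic modulator (0.5–3.0 μM) for 72 h, with DMSO up to 0.5%. IC50 came from fitted curves (mean ± SD, three experiments). Fold-reversal = IC50 without modulator ÷ IC50 with modulator.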"}, "NCI-H460 [4]": {"tested_on": "NCI-H460", "test": "Cytotoxicity against human H460 cells after 72 hrs by MTT assay", "type": "functional, cell-based", "conditions": "NCI-H460, 72 h", "summary_of_the_method": "as §1"}, "NCI-H460 [5]": {"tested_on": "NCI-H460", "test": "Induction of pheophorbide A accumulation in human H460 cells at 20 uM incubated for 1 hr by FACScan flow cytometry", "type": "functional, cell-based", "summary_of_the_method": "as §2"}, "[6]": {"target": "T1, Broad substrate specificity ATP-binding cassette transporter ABCG2", "test": "Reversal of human ABCG2-mediated multidrug resistance in HEK293/R482 cells assessed as fold change in mitoxantrone IC50 at 1 uM after 72 hrs by CCK8 assay relative to mitoxantrone IC50", "type": "cell-based", "summary_of_the_method": "as §3"}, "[7]": {"target": "T1, Broad substrate specificity ATP-binding cassette transporter ABCG2", "test": "Reversal of ABCG2 (unknown origin)-mediated multidrug resistance in human S1-M1-80 cells assessed as fold-change in topotecan IC50 at 2 uM after 72 hrs by MTT assay relative to topotecan IC50", "type": "cell-based", "conditions": "s1-m1-80, 72 h", "summary_of_the_method": "(§4)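 MTT readout in S1-M1-80 colon cancer cells (mitoxantrone-selected, held in 80 μM mitoxantrone, then drug-free 7 days before assay). Cells were seeded at 5000/well for 24 h, then given increasing mitoxantrone or topotecan with DMSO or non-toxic modulator for 72 h at 37 °C. IC50 came from fitted dose-response curves (at least three independent experiments). Fold-reversal = IC50 without modulator ÷ IC50 with modulator.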"}, "Homo sapiens": {"species_on_record": "Homo sapiens", "test": "Downregulation of ABCG2 expression in human NCI-H460/MX20 cells at 0.5 to 3 uM incubated for 72 hrs by Western blot analysis", "type": "functional, cell-based", "summary_of_the_method": "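S1-M1–80 and H460-MX20 cells were treated with 0.5–3.0 μM or DMSO vehicle for 72 h, then run on SDS-PAGE and immunoblotted with BXP-21 (1:15000) for ABCG2. α-Tubulin (1:100000) served as loading control, with HRP goat anti-mouse secondary. Bands were quantified as mean ± SEM of three independent experiments.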"}, "NCI-H460 [8]": {"tested_on": "NCI-H460", "test": "Effect on topotecan-induced cytotoxicity against human H460 cells assessed as fold change in topotecan IC50 at 1 uM after 72 hrs by MTT assay relative to topotecan IC50", "type": "functional", "summary_of_the_method": "(§5)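 Parental S1 colon and H460 lung cancer cells were exposed for 72 h to a mitoxantrone or topotecan concentration series, with or without modulator at 0.5–3.0 μM, and read by MTT. Fold-reversal is IC50 without modulator divided by IC50 with modulator, taken from dose-response curves of three independent experiments.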"}, "[9]": {"target": "T1, Broad substrate specificity ATP-binding cassette transporter ABCG2", "test": "Reversal of ABCG2 (unknown origin)-mediated multidrug resistance in human S1-M1-80 cells assessed as fold-change in mitoxantrone IC50 at 1 uM after 72 hrs by MTT assay relative to mitoxantrone IC50", "type": "cell-based", "conditions": "s1-m1-80, 72 h", "summary_of_the_method": "as §4"}, "S1-M1-80": {"tested_on": "S1-M1-80", "test": "Induction of apoptosis in human S1-M1-80 cells harboring ABCG2 (unknown origin) assessed as necrotic cells at 10 uM incubated for 48 hrs by annexin V/propidium iodide staining based flow cytometry (reference value: 0.3%)", "type": "functional"}, "LS180": {"tested_on": "LS180", "test": "Upregulation of ABCG2 mRNA expression in human LS180 cells at 1 uM by […] relative to control", "type": "functional"}, "[10]": {"target": "T1, Broad substrate specificity ATP-binding cassette transporter ABCG2", "test": "Reversal of ABCG2 (unknown origin)-mediated multidrug resistance in human H460-MX20 cells assessed as fold change in mitoxantrone IC50 at 3 uM after 72 hrs by MTT assay relative to mitoxantrone IC50", "type": "cell-based", "summary_of_the_method": "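Cells held drug-free 7 days, seeded at 5000 per well for 24 h, then exposed 72 h to mitoxantrone or topotecan dilutions with DMSO (≤0.5%), LCA 0.5–3.0 μM, or Ko143 1.0 μM. Viability was read by MTT. IC50 came from fitted dose-response curves of three independent experiments. Fold-reversal = IC50 without modulator divided by IC50 with modulator.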"}, "[11]": {"target": "T1, Broad substrate specificity ATP-binding cassette transporter ABCG2", "test": "Reversal of human ABCG2-mediated multidrug resistance in HEK293/R482 cells assessed as fold change in mitoxantrone IC50 at 2 uM after 72 hrs by CCK8 assay relative to mitoxantrone IC50", "type": "cell-based", "summary_of_the_method": "as §3"}, "S1 [12]": {"tested_on": "S1", "test": "Induction of pheophorbide A accumulation in human S1 cells at 20 uM incubated for 1 hr by FACScan flow cytometry", "type": "functional, cell-based", "summary_of_the_method": "as §2"}, "S1 [13]": {"tested_on": "S1", "test": "Effect on topotecan-induced cytotoxicity against human S1 cells assessed as fold change in topotecan IC50 at 2 uM after 72 hrs by MTT assay relative to topotecan IC50", "type": "functional", "summary_of_the_method": "as §5"}}, "note": "Activity calls are given as the source filed them. No cut-off for these calls is given here."}
{"smiles": "C=CC(C)(C)c1cc(/C=C/C(=O)c2ccc(O)cc2)c(OC)cc1O", "note": "[LICOAGROCHACONE A]", "values": [{"measurement": "IC50", "setting": "[1]", "result": "10 to 50", "unit": "µM"}, {"measurement": "inhibition (INH)", "setting": "[2]", "result": "Dose-dependent effect"}, {"measurement": "fold change (FC)", "setting": "[3]", "result": 2.7}, {"measurement": "IC50", "setting": "NCI-H460 [4]", "result": "10 to 50", "unit": "µM"}, {"measurement": "Activity", "setting": "NCI-H460 [5]", "result": "inactive"}, {"measurement": "fold change (FC)", "setting": "[6]", "result": 7.1}, {"measurement": "fold change (FC)", "setting": "[7]", "result": 24.7}, {"measurement": "Activity", "setting": "Homo sapiens", "result": "inactive"}, {"measurement": "fold change (FC)", "setting": "NCI-H460 [8]", "result": 1.7}, {"measurement": "fold change (FC)", "setting": "[9]", "result": 10.8}, {"measurement": "Activity", "setting": "S1-M1-80", "result": 0.2, "unit": "%"}, {"measurement": "fold change (FC)", "setting": "LS180", "result": "2 - 6"}, {"measurement": "fold change (FC)", "setting": "[10]", "result": 16.6}, {"measurement": "fold change (FC)", "setting": "[11]", "result": 6.5}, {"measurement": "Activity", "setting": "S1 [12]", "result": "inactive"}, {"measurement": "fold change (FC)", "setting": "S1 [13]", "result": 0.9}]}
